Data set [1] concerns the target T1, Sphingosine 1-phosphate receptor 3 (Homo sapiens, UniProt Q99500). The data set can be described thus: Agonist activity at human S1P3 receptor expressed in CHO cells coexpressing Gq/i5 G-protein assessed as Ca2+ mobilization at 25 uM after 60 to 90 mins by FLIPR assay. In kind it is functional, cell-based. (Calcium assays in cells follow changes in intracellular calcium, usually with a dye or a luminescent sensor.)

In data set [2] the target is T2, Sphingosine 1-phosphate receptor 1 (Homo sapiens, UniProt P21453). The data set can be described thus: Agonist activity at human S1P1 receptor expressed in human U2OS cells co-expressing eGFP assessed as receptor internalization after 1 hr relative to 1-(4-(6-benzylbenzofuran-2-yl)-3-fluorobenzyl)azetidine-3-carboxylic acid. The format is functional, cell-based.

Data set [3] addresses T1, Sphingosine 1-phosphate receptor 3. The data set can be described thus: Agonist activity at human S1P3 receptor expressed in CHO cells coexpressing Gq/i5 G-protein assessed as Ca2+ mobilization after 60 to 90 mins by FLIPR assay. In kind it is functional, cell-based. Put shortly: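 Ca2+ mobilization in CHO-K1 cells transfected with hS1P3/Gq/i5. EC50 is the molar concentration giving a half-maximal response.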

Data set [4] concerns the target T2, Sphingosine 1-phosphate receptor 1. The data set can be described thus: Agonist activity at human S1P1 receptor expressed in human U2OS cells co-expressing eGFP assessed as receptor internalization after 1 hr. The format is functional, cell-based. Put shortly:
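U2OS cells expressing an hS1P1-GFP fusion protein; the read-out was receptor internalization. EC50 is the molar concentration giving a half-maximal response.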

For data set [5], the target named is T1, Sphingosine 1-phosphate receptor 3. The data set can be described thus: Agonist activity at human S1P3 receptor expressed in CHO cells coexpressing Gq/i5 G-protein assessed as Ca2+ mobilization after 60 to 90 mins by FLIPR assay relative to 0.2 uM S1P.
Data set [6] in a line: Apparent permeability of the compound across pig LLC-PK1 cells. The format is ADME, cell-based, Sus scrofa. Put shortly:
(§1)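 Parental porcine proximal tubule LLC-PK1 cell line. Apparent permeability was measured, and the efflux ratio was derived from it.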

In a further data set the test system is Rattus norvegicus. The data set can be described thus: Lymphopenic activity in Lewis rat assessed as reduction in peripheral blood lymphocyte counts at 1 mg/kg, po measured 24 hrs post dosing relative to control. In kind it is functional. The arrangement: scale not given: the % may be the effect or the level left. Put shortly: (§2)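 Female Lewis rats (N = 5/group) received a single oral dose of 1 mg/kg in 20% captisol, 1% HPMC, 1% pluronic F68, pH 2.1 with MSA. Peripheral lymphocyte count is given as percent-of-control reduction versus vehicle at 24 h. Total plasma drug concentration was measured at 24 h. Statistics used ANOVA/Dunnett versus vehicle.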

The nature of data set [7]: Intrinsic clearance in rat liver microsomes at 1 uM after 30 mins. The format is ADME, Microsome. The following applies: read-out: CLH. In general terms: Liver microsomes are vesicles of endoplasmic reticulum, rich in cytochrome P450 enzymes.
The nature of data set [8]: Plasma protein binding in rat. In kind it is ADME, cell-free. The following applies: read-out: PPB (converted).
The nature of data set [9]: Plasma concentration in Lewis rat at 1 mg/kg, po measured 24 hrs post dosing. The format is ADME, organism-based. Details: dose 1 mg/kg, route oral. The following applies: Lewis, plasma. Put shortly: as §2
Data set [10] in a line: Solubility of the compound in simulated intestinal fluid at pH 6.8 after 2 to 3 days by HPLC analysis. The format is physicochemical.
A short description of data set [11]: Efflux ratio of permeability in pig LLC-PK1 cells. The format is ADME, cell-based, Sus scrofa. Put shortly:
as §1

Values after ≈ are worked out from the molar mass of the structure shown.

Usually EC50 stands for the concentration needed to bring the measured effect to its halfway point. By Papp is commonly meant the rate of passage across a membrane or cell layer, normalised by area and donor concentration. The term solubility denotes how much of the substance goes into solution per volume. What is called efflux ratio is the permeability from basolateral to apical divided by that in the opposite direction, in the common usage.

T2 sequence (P21453 whole entry): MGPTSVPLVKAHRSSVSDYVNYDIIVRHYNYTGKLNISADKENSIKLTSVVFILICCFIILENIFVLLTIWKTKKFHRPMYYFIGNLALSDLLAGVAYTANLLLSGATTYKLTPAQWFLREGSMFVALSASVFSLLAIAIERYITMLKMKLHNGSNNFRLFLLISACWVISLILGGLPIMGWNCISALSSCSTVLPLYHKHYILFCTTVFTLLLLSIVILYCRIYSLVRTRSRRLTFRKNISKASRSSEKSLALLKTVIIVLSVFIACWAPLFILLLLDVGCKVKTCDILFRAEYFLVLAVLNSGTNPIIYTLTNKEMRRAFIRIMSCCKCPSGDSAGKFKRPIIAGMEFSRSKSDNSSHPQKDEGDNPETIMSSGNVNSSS
T1 sequence (Q99500 whole entry): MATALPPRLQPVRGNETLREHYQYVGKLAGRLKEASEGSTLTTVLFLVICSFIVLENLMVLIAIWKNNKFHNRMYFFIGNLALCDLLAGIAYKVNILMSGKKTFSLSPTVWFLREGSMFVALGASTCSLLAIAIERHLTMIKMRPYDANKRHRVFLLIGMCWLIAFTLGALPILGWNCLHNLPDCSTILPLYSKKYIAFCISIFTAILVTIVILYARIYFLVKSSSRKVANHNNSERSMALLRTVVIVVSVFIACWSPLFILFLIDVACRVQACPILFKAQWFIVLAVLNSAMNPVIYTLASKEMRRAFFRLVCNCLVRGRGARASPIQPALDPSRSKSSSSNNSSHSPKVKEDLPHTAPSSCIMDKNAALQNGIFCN

For the compound `Cn1cc(C(=O)Nc2ccc(-c3ccccc3)c(C(F)(F)F)c2)c(=O)c2cccc(CCO)c21`, the Activity in [1] is less than 10%. Besides, in data set [2], the Efficacy was determined as 106%. Further, the EC50 in [3] was greater than 25000 nM; in data set [4], 390 nM.
Take `Cn1cc(C(=O)Nc2ccc(-c3ccccc3)c(C(F)(F)F)c2)c(=O)c2cccc(CO)c21`: the Activity in data set [1] is less than 10%. For the same compound, in data set [2], the Efficacy amounted to 104%. The EC50 in data set [3] was greater than 25000 nM; in [4] it was 39 nM.
The corresponding values for `Cn1cc(C(=O)Nc2ccc(-c3ccccc3)c(C(F)(F)F)c2)c(=O)c2cc(CO)ccc21` are less than 10%, 46%, greater than 25000 nM and 700 nM.
As to `Cn1cc(C(=O)Nc2ccc(-c3ccccc3)c(C(F)(F)F)c2)c(=O)c2ccccc21`, the Efficacy in data set [2] worked out at 105%.
For the compound `Cn1cc(C(=O)Nc2ccc(-c3ccccc3)c(C(F)(F)F)c2)c(=O)c2ccc(NCCC(=O)O)cc21`, in [1], the Activity was less than 10%. Besides, the Efficacy in data set [2] was 81%. Moreover, the EC50 in data set [3] is greater than 25000 nM; in data set [4], 150 nM.
As to `Cn1cc(C(=O)Nc2ccc(-c3ccccc3)c(C(F)(F)F)c2)c(=O)c2ccc(CC(=O)O)cc21`, the Efficacy in [2] came to 138%; in [5], 28%. Also, the EC50 was determined as 1600 nM in data set [3] and 180 nM in [4].
For the compound `Cn1cc(C(=O)Nc2ccc(-c3ccccc3)c(C(F)(F)F)c2)c(=O)c2ccc(CCC(=O)O)cc21`, in data set [6], the Papp stood at 1.6 ×10⁻⁶ cm/s. The Activity in the data set with Rattus norvegicus is given as -25%. In data set [7], the microsomal CLint at 1 µM was less than 14 µL/min/mg. Also, the fraction unbound in data set [8] is 0.022. Also, the values for the Efficacy in data set [2] and in [5] were 85% and 82%, respectively. Further, in [9], the concentration at 24 h is 4 ng/mL. Further, the values for the EC50 in data set [3] and in data set [4] were 940 nM and 4 nM, respectively. Moreover, the solubility in data set [10] is 200 µg/mL (≈ 404 µM). Moreover, the efflux ratio in data set [11] was 1.
Take `Cn1cc(C(=O)Nc2ccc(-c3ccccc3)c(C(F)(F)F)c2)c(=O)c2cccc(C(=O)O)c21`: the Efficacy in data set [2] turned out to be 103%; in [5] it was 11%. For the same compound, the half-maximal effective concentration (EC50) was 1100 nM in data set [3] and 2000 nM in data set [4].
`Cn1cc(C(=O)Nc2ccc(-c3ccccc3)c(C(F)(F)F)c2)c(=O)c2ccc(CO)cc21`: the Papp in [6] is 2.8 ×10⁻⁶ cm/s. The results for the Activity (in the data set with Rattus norvegicus; in data set [1]) were -44% and less than 10%, respectively. Besides, the microsomal CLint at 1 µM in data set [7] was less than 14 µL/min/mg. Further, the fraction unbound in data set [8] was 0.076. For the same compound, the Efficacy in data set [2] was determined as 125%. The compound further yielded a concentration at 24 h in data set [9] of 65 ng/mL. The EC50 in [3] is greater than 25000 nM; in data set [4], 18 nM. For the same compound, the solubility in data set [10] was 27 µg/mL (≈ 59.7 µM). Moreover, the efflux ratio in data set [11] came to 1.

These data come from ChEMBL document CHEMBL2034924, “Optimization of a Potent, Orally Active S1P1 Agonist Containing a Quinolinone Core” (ACS Med Chem Lett, 2012).
